This is an account of results in ChEMBL document CHEMBL1122246, “Analgesic narcotic antagonists. 15. Potent narcotic agonist 7 beta-(arylalkyl)-4,5 alpha-epoxymorphinans” (1983).

The first assay concerns Mus musculus. The assay is described as follows: Narcotic agonist activity using acetic acid induced writhing in the mouse upon subcutaneous administration. The format is functional.
Settings: not given
Summed up: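 Mouse acetic acid writhing test with subcutaneous dosing. Salt forms were given in distilled water; free bases were dissolved by adding 1 N HCl and then diluted.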
`COc1ccc2c3c1O[C@H]1[C@H]4OC[C@@]4(C(O)c4ccccc4)CC4[C@@H](C2)N(C)CC[C@@]341` (stereo partly specified) showed an ED50 of 11.9 µM/kg.

The assay is the same for the next values; noted with them: Mus musculus, sc; read-out: ED50.
In the case of `C=C[C@]1(CO)CC2C3Cc4ccc(OC)c5c4C2(CCN3C)C(O5)[C@@H]1O` (stereo partly specified), the ED50 was > 28 µmol/kg.

On to `COc1ccc2c3c1OC1C(=O)[C@](C)(CCCCc4ccccc4)CC4C(C2)N(CC2CC2)CCC314` (stereo partly specified), for which the ED50 amounted to 2 µmol/kg.

Regarding `CC[C@]1(CO)CC2C3Cc4ccc(OC)c5c4C2(CCN3C)C(O5)[C@@H]1O` (stereo partly specified), the ED50 stood at 2.7 µmol/kg.

Consider `COc1ccc2c3c1OC1[C@@H](O)[C@](C)(CCCCc4ccccc4)CC4C(C2)N(CC2CCC2)CCC341` (stereo partly specified), for which the ED50 was 11.3 µmol/kg.

Take `COc1ccc2c3c1OC1[C@H](O)[C@](CO)(CCCCCc4ccccc4)CC4C(C2)N(CC2CC2)CCC341` (stereo partly specified): the ED50 is 0.4 µmol/kg.

For the molecule `COc1ccc2c3c1OC1[C@H](O)[C@](CO)(CCCCc4ccccc4)CC4C(C2)N(CC2CCC2)CCC341` (stereo partly specified), the ED50 amounted to 0.52 µmol/kg.

Take `COc1ccc2c3c1OC1[C@H](O)[C@](CO)(CCCCCc4ccccc4)CC4C(C2)N(C)CCC341` (stereo partly specified): the ED50 was determined as 2.3 µmol/kg.

`COc1ccc2c3c1OC1[C@H](O)[C@](CO)(CCCc4ccccc4)CC4C(C2)N(C)CCC341` (stereo partly specified): the ED50 stood at 0.39 µmol/kg.

Regarding `COc1ccc2c3c1OC1[C@H](O)[C@@](/C=C/Cc4ccccc4)(CO)CC4C(C2)N(C)CCC341` (stereo partly specified), the ED50 stood at 1.1 µmol/kg.

As to `CN1CCC23c4c5ccc(O)c4OC2[C@H](O)[C@](CO)(CCCCCc2ccccc2)CC3C1C5` (stereo partly specified), the ED50 was determined as 12 µmol/kg.

Take `CN1CCC23c4c5ccc(O)c4OC2[C@H](O)[C@](CO)(CCCCCCc2ccccc2)CC3C1C5` (stereo partly specified): the ED50 is > 19 µmol/kg.

As to `COc1ccc2c3c1OC1[C@H](O)[C@](CO)(CCc4ccccc4)CC4C(C2)N(CC2CCC2)CCC341` (stereo partly specified), the ED50 amounted to 0.7 µmol/kg.

Turning to `COc1ccc2c3c1OC1[C@H](O)[C@](CO)(CCCCCc4ccccc4)CC4C(C2)N(CC2CCC2)CCC341` (stereo partly specified), the ED50 was 0.3 µmol/kg.

`OC[C@@]1(CCCCCc2ccccc2)CC2C3Cc4ccc(O)c5c4C2(CCN3CC2CC2)C(O5)[C@@H]1O` (stereo partly specified): the ED50 is > 19 µmol/kg.

For the molecule `OC[C@@]1(CCCc2ccccc2)CC2C3Cc4ccc(O)c5c4C2(CCN3CC2CC2)C(O5)[C@@H]1O` (stereo partly specified), the ED50 was 0.47 µmol/kg.

`OC[C@@]1(CCCc2ccccc2)CC2C3Cc4ccc(O)c5c4C2(CCN3CC2CCC2)C(O5)[C@@H]1O` (stereo partly specified): the ED50 is 0.57 µmol/kg.

`OC[C@@]1(CCCCCc2ccccc2)CC2C3Cc4ccc(O)c5c4C2(CCN3CC2CCC2)C(O5)[C@@H]1O` (stereo partly specified): the ED50 was > 18 µmol/kg.

As for `OC[C@@]1(CCCCc2ccccc2)CC2C3Cc4ccc(O)c5c4C2(CCN3CC2CCC2)C(O5)[C@@H]1O` (stereo partly specified), the ED50 was 21.3 µmol/kg.

On to `C[C@@]1(CCc2ccccc2)CC2C3Cc4ccc(O)c5c4C2(CCN3CC2CCC2)C(O5)C1=O` (stereo partly specified), for which the ED50 amounted to 0.04 µmol/kg.

Take `COc1ccc2c3c1OC1[C@H](O)[C@](CO)(CCCCc4ccccc4)CC4C(C2)N(CC2CC2)CCC341` (stereo partly specified): the ED50 turned out to be 0.22 µmol/kg.

Regarding `COc1ccc2c3c1OC1[C@H](O)[C@](CO)(CCc4ccccc4)CC4C(C2)N(CC2CC2)CCC341` (stereo partly specified), the ED50 came out at 0.61 µmol/kg.

As for `COc1ccc2c3c1OC1[C@@H](O)[C@](C)(CCc4ccccc4)CC4C(C2)N(CC2CCC2)CCC341` (stereo partly specified), the ED50 amounted to 1 µmol/kg.

For the molecule `COc1ccc2c3c1OC1[C@H](O)[C@@](/C=C/CCCCc4ccccc4)(CO)CC4C(C2)N(C)CCC341` (stereo partly specified), the ED50 was found to be 13.9 µmol/kg.

On to `COc1ccc2c3c1OC1[C@@H](O)[C@](C)(CCCCc4ccccc4)CC4C(C2)N(CC2CC2)CCC341` (stereo partly specified), for which the ED50 turned out to be 0.5 µmol/kg.

Turning to `CCCC[C@]1(CO)CC2C3Cc4ccc(OC)c5c4C2(CCN3C)C(O5)[C@@H]1O` (stereo partly specified), the ED50 came out at 13.7 µmol/kg.

On to `COc1ccc2c3c1O[C@H]1[C@H](O)[C@](CO)(C(O)c4ccccc4)CC4[C@@H](C2)N(C)CC[C@@]341` (stereo partly specified), for which the ED50 worked out at 2.3 µmol/kg.

In the case of `COc1ccc2c3c1O[C@H]1[C@H]4OC[C@@]4(C(O)c4ccccc4)CC4[C@@H](C2)N(C)CC[C@@]341` (stereo partly specified), the ED50 was 6.8 µmol/kg.

`COc1ccc2c3c1OC1[C@H]4OC[C@@]4(CCCc4ccccc4)CC4C(C2)N(CC2CCC2)CCC341` (stereo partly specified): the ED50 stood at 4.4 µmol/kg.

On to `COc1ccc2c3c1OC1[C@H]4OC[C@@]4(CCc4ccccc4)CC4C(C2)N(CC2CCC2)CCC341` (stereo partly specified), for which the ED50 was > 16 µmol/kg.

Regarding `Oc1ccc2c3c1OC1[C@H]4OC[C@@]4(CCCCc4ccccc4)CC4C(C2)N(CC2CC2)CCC341` (stereo partly specified), the ED50 was found to be 0.015 µmol/kg.

On to `COc1ccc2c3c1OC1[C@H]4OC[C@@]4(CCCCc4ccccc4)CC4C(C2)N(CC2CCC2)CCC341` (stereo partly specified), for which the ED50 is 2.8 µmol/kg.

Take `CN1CCC23c4c5ccc(O)c4OC2[C@H]2OC[C@@]2(CCCCCc2ccccc2)CC3C1C5` (stereo partly specified): the ED50 amounted to 0.028 µmol/kg.

On to `CN1CCC23c4c5ccc(O)c4OC2[C@H]2OC[C@@]2(CCc2ccccc2)CC3C1C5` (stereo partly specified), for which the ED50 was determined as 0.048 µmol/kg.

For `COc1ccc2c3c1OC1[C@H]4OC[C@@]4(CCCc4ccccc4)CC4C(C2)N(C)CCC341` (stereo partly specified), the ED50 was found to be 0.046 µmol/kg.

As to `CN1CCC23c4c5ccc(O)c4OC2[C@H]2OC[C@@]2(CCCCc2ccccc2)CC3C1C5` (stereo partly specified), the ED50 was determined as 0.024 µmol/kg.

As for `COc1ccc2c3c1OC1[C@H]4OC[C@@]4(CCCCCc4ccccc4)CC4C(C2)N(C)CCC341` (stereo partly specified), the ED50 is 1.3 µmol/kg.

Regarding `COc1ccc2c3c1OC1[C@H]4OC[C@@]4(CCc4ccccc4)CC4C(C2)N(C)CCC341` (stereo partly specified), the ED50 came to 0.9 µmol/kg.

Regarding `Oc1ccc2c3c1OC1[C@H]4OC[C@@]4(CCCc4ccccc4)CC4C(C2)N(CC2CCC2)CCC341` (stereo partly specified), the ED50 came to 0.06 µmol/kg.

Take `CN1CCC23c4c5ccc(O)c4OC2[C@H]2OC[C@@]2(CCCc2ccccc2)CC3C1C5` (stereo partly specified): the ED50 was 0.019 µmol/kg.

As to `COc1ccc2c3c1OC1[C@H]4OC[C@@]4(CCCCc4ccccc4)CC4C(C2)N(C)CCC341` (stereo partly specified), the ED50 was 0.005 µmol/kg.

On to `COc1ccc2c3c1OC1[C@H]4OC[C@@]4(CCCCc4ccccc4)CC4C(C2)N(CC2CC2)CCC341` (stereo partly specified), for which the ED50 was determined as 0.61 µmol/kg.

Take `COc1ccc2c3c1OC1[C@H](O)[C@](CO)(CCCCCCc4ccccc4)CC4C(C2)N(C)CCC341` (stereo partly specified): the ED50 stood at 4.5 µmol/kg.

For the molecule `COc1ccc2c3c1OC1[C@H](O)[C@](CO)(CCCCc4ccccc4)CC4C(C2)N(C)CCC341` (stereo partly specified), the ED50 was 0.014 µmol/kg.

As for `OC[C@@]1(CCCCc2ccccc2)CC2C3Cc4ccc(O)c5c4C2(CCN3CC2CC2)C(O5)[C@@H]1O` (stereo partly specified), the ED50 is 11 µmol/kg.

Take `C[C@@]1(CCCCc2ccccc2)CC2C3Cc4ccc(O)c5c4C2(CCN3CC2CC2)C(O5)C1=O` (stereo partly specified): the ED50 came out at 0.11 µmol/kg.

For the molecule `COc1ccc2c3c1OC1[C@H](O)[C@@](C=CCCCc4ccccc4)(CO)CC4C(C2)N(C)CCC341` (stereo partly specified), the ED50 worked out at 4 µmol/kg.

Consider `OC[C@@]1(CCc2ccccc2)CC2C3Cc4ccc(O)c5c4C2(CCN3CC2CC2)C(O5)[C@@H]1O` (stereo partly specified), for which the ED50 came out at 0.95 µmol/kg.

Take `CN1CCC23c4c5ccc(O)c4OC2[C@H](O)[C@](CO)(CCCCc2ccccc2)CC3C1C5` (stereo partly specified): the ED50 was found to be 0.003 µmol/kg.

In the case of `COc1ccc2c3c1OC1C(=O)[C@](C)(CCc4ccccc4)CC4C(C2)N(CC2CCC2)CCC314` (stereo partly specified), the ED50 worked out at 0.19 µmol/kg.

For the molecule `COc1ccc2c3c1OC1[C@H](O)[C@](CO)(CCCc4ccccc4)CC4C(C2)N(CC2CC2)CCC341` (stereo partly specified), the ED50 was 0.13 µmol/kg.

As to `COc1ccc2c3c1OC1[C@H](O)[C@](CO)(CCCc4ccccc4)CC4C(C2)N(CC2CCC2)CCC341` (stereo partly specified), the ED50 came out at 0.04 µmol/kg.

As for `C[C@@]1(CCCCc2ccccc2)CC2C3Cc4ccc(O)c5c4C2(CCN3CC2CCC2)C(O5)C1=O` (stereo partly specified), the ED50 turned out to be 0.17 µmol/kg.

As to `COc1ccc2c3c1OC1C(=O)[C@](C)(CCCCc4ccccc4)CC4C(C2)N(CC2CCC2)CCC314` (stereo partly specified), the ED50 was 5.6 µmol/kg.

For the molecule `CN1CCC23c4c5ccc(O)c4OC2[C@H](O)[C@](CO)(CCc2ccccc2)CC3C1C5` (stereo partly specified), the ED50 was 0.004 µmol/kg.

`COc1ccc2c3c1OC1[C@H](O)[C@](CO)(CCc4ccccc4)CC4C(C2)N(C)CCC341` (stereo partly specified): the ED50 turned out to be 0.028 µmol/kg.

For `CN1CCC23c4c5ccc(O)c4OC2[C@H](O)[C@](CO)(CCCc2ccccc2)CC3C1C5` (stereo partly specified), the ED50 was 0.85 µmol/kg.

For `OC[C@@]1(CCc2ccccc2)CC2C3Cc4ccc(O)c5c4C2(CCN3CC2CCC2)C(O5)[C@@H]1O` (stereo partly specified), the ED50 was 2.5 µmol/kg.

In the case of `CCCC[C@]1(CO)CC2C3Cc4ccc(O)c5c4C2(CCN3C)C(O5)[C@@H]1O` (stereo partly specified), the ED50 amounted to 0.56 µmol/kg.

Take `COc1ccc2c3c1OC1C4OC[C@@]4(CCc4ccccc4)CC4C(C2)N(CC2CC2)CCC341` (single isomer, unassigned): the ED50 worked out at 0.57 µmol/kg.

Regarding `Oc1ccc2c3c1OC1C4OC[C@@]4(CCc4ccccc4)CC4C(C2)N(CC2CCC2)CCC341` (single isomer, unassigned), the ED50 came out at 0.39 µmol/kg.

With `Oc1ccc2c3c1OC1C4OC[C@@]4(CCCc4ccccc4)CC4C(C2)N(CC2CC2)CCC341` (single isomer, unassigned), the ED50 came to 0.003 µmol/kg.

Take `Oc1ccc2c3c1OC1C4OC[C@@]4(CCCCc4ccccc4)CC4C(C2)N(CC2CCC2)CCC341` (single isomer, unassigned): the ED50 amounted to 0.05 µmol/kg.

On to `Oc1ccc2c3c1OC1C4OC[C@@]4(CCc4ccccc4)CC4C(C2)N(CC2CC2)CCC341` (single isomer, unassigned), for which the ED50 worked out at 0.04 µmol/kg.

As for `COc1ccc2c3c1O[C@H]1[C@@H](O)C=C[C@H]4[C@@H](C2)N(C)CC[C@@]341` [CODEINE], the ED50 worked out at 10.3 µmol/kg.

Take `COc1ccc2c3c1O[C@H]1C(=O)CC[C@H]4[C@@H](C2)N(C)CC[C@]314` [HYDROCODONE]: the ED50 was determined as 2.4 µmol/kg.
